Screens: PubChem BioAssay, SRMLSC
HCT116 bCat-KO – primary screen for growth suppressors in beta-catenin knockout HCT116 cells (colon tumor, human) | viability, % at 10 µM | HCT116 beta-catenin knockout viability, CellTiter-Glo, 60 h; stronger effect = lower value | 1.5% of 140,000 active;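 active = viability at or under a set limit, the compound median less 4 SD, cut at about 6% in these data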
Fibroblast inh – antiproliferative effect on LL 47 fibroblasts – human, LL 47 cells, CellTiter-Glo luminescence, primary screen. LL 47 human lung fibroblast viability, ATP luminescence; stronger effect = lower value. viability, % at 10 µM. 1.1% of 85,000 active. AID 719, 2007;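 active = viability at or below 50% in the single dose screen; inactive = viability above 50%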;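 also: compound exposure lasted 72 h before the ATP readout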
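Test system: LL 47 human lung fibroblasts / Quantity: 1,150 cells in each well / Medium: IMEM growth medium with 15% fetal bovine serum / Incubation: 72 h compound exposure at 37 °C after overnight plating / Detection: CellTiter-Glo luminescence measuring cellular ATP / Read-out: % viability versus median cells-only luminescence / Benchmarks: cell-only wells, no compound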
PTEN del growth – growth suppression of PTEN-null HCT116, primary screen, cell-based, CellTiter-Glo; AID 827, 2007; HCT116 PTEN-null viability, 60 h; stronger effect = lower value; 1.2% of 140,000 active; viability, % at 10 µM;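 active = viability at or below a set limit, 4 SD under the median of all tested compounds, cut at about 3.7% in these data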;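 also: PTEN knockout HCT116 line with beta catenin targeted HCT116 as companion control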
H69AR inhibit – proliferation blockers of H69AR lung cancer cells, primary screen, cell-based, human, 86K library | viability, % at 10 µM | H69AR lung tumor viability, ATP luminescence, 72 h; stronger effect = lower value | AID 598, 2007 | 6% of 85,000 active;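 active = viability at or below 40%; inactive = viability above 40%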;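 also: multidrug resistant small cell line overexpressing MRP-1 efflux transporter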
HUVEC inhibit – inhibitors of HUVEC proliferation, primary screen, cell-based, 384-well; CellTiter-Glo luminescence, 72 h; stronger effect = lower value; viability, % at 10 µM (by protocol); 1.1% of 86,000 active; AID 648, 2007;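 active = viability at or below 30%; inactive = viability above 30%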
Hits are given with their value; . = inactive; / = not tested or not shown. Shown is part of a subset that was picked to be rich in hits.

SMILES | HCT116 bCat-KO | Fibroblast inh | PTEN del growth | H69AR inhibit | HUVEC inhibit
COc1ccc2cc3cc(C(=O)Nc4cc(OC)c(OC)c(OC)c4)oc3nc2c1 | . | . | . | . | .
Cc1nn2c(-c3cccc(NC(=O)CSc4nc5ccccc5o4)c3)nnc2c2ccccc12 | . | . | . | 9.6 | .
COc1ccccc1NC(=O)Nc1c(C)n(C)n(-c2ccccc2)c1=O | . | . | . | 32 | .
CCOc1c(OC(C)=O)ccc(/C=C/c2ccc3cccc(OC(C)=O)c3n2)c1[N+](=O)[O-] | 1.5 | / | 3.2 | / | /
COc1ccc(Nc2oc(COc3ccc(Cl)cc3)nc2C#N)cc1 | . | . | . | . | .
CCCCc1cc(=O)oc2cc(C)cc(O)c12 | 5.1 | . | . | 10 | .
Clc1cccc(CN2CCCCCCC2)c1Cl | . | / | . | / | /
COc1ccc(NC(=O)CSc2nc3c(c(=O)n2-c2ccc(C)cc2)SCC3)c(OC)c1 | . | . | . | . | .
Cc1ccc(C(C[N+](=O)[O-])c2c(-c3ccccc3O)[nH][nH]c2=O)cc1 (configuration not stated) | 3.5 | / | 3.6 | / | /
Cc1cc(NC(=O)c2cccc(S(=O)(=O)N3CCCCCC3)c2)n(-c2ccccn2)n1 | . | . | . | . | .
CCOC(=O)N1CCc2c(sc(NC(=O)c3ccc(S(=O)(=O)N4CCCC4)cc3)c2C#N)C1 | . | 38.2 | . | 13.3 | .
CCN1C/C(=C/c2ccc(N3CCOCC3)cc2)C(=O)/C(=C/c2ccc(N3CCOCC3)cc2)C1 | 2.2 | / | 1.9 | / | /
Oc1ccc(CN2CCCc3ccccc32)c2cccnc12 | . | . | . | 33.7 | .
CS(=O)(=O)N(CCc1ccccc1)CC(=O)NCC1CCCO1 (configuration not stated) | . | . | . | . | .
COc1cc(CNCCc2c[nH]c3ccccc23)ccc1OCc1ccccc1F | 1.4 | / | 1.6 | / | /
CCOc1ccccc1NC(=O)CSc1nnnn1-c1ccc(C(=O)OC)cc1 | . | . | . | . | .
COc1ccc(Cl)cc1-n1c(C)ccc1C | . | / | . | / | /
CCOC(=O)c1c(NC(=O)CSc2nnnn2-c2ccc(OC)cc2)sc(C)c1C | . | . | . | 30 | .
Cc1cc2nc(-c3ccc(SCC(=O)N4CCOCC4)nc3)[nH]c2cc1C | . | . | . | 28 | .
CCC(OCC(O)CN1CCN(CCN2C(=O)c3cccc4cccc(c34)C2=O)CC1)c1ccccc1 (configuration not stated) | 5.9 | / | . | / | /
COc1cc(Nc2nnc(C)s2)c(Cl)cc1Cl | . | . | . | . | .
COc1ccc(C2(C)NC(=O)N(CC(=O)Nc3ccc4c(c3)OCO4)C2=O)cc1OC (configuration not stated) | . | . | . | . | .
COc1ccc(NC(=O)c2cnc(C)cn2)c2ncccc12 | . | 49 | . | 2.8 | 27
Cc1cccc(C)c1OCC(O)CN1CCC(CN2C(=O)c3cccc4cccc(c34)C2=O)CC1 (configuration not stated) | 1.1 | / | 1.2 | / | /
CCc1nc(SCC(=O)Nc2nccs2)c2oc3ccccc3c2n1 | . | . | . | 13 | .
SMILES | HCT116 bCat-KO | Fibroblast inh | PTEN del growth | H69AR inhibit | HUVEC inhibit
Cc1ccc(S(=O)(=O)N2CCN(C(=O)c3cc(=O)[nH]c4ccccc34)CC2)c(C)c1 | . | . | . | 39.0 | .
CCCCOc1ccc(Br)cc1CSC(=N)N | . | / | . | / | /
Cc1cc2nc(-c3ccc(SCC(=O)N4CCN(C(=O)c5ccco5)CC4)nc3)[nH]c2cc1C | . | . | . | 12 | .
Cc1cc(Oc2ccccc2)nc(NCc2ccccc2)n1 | . | . | . | . | .
COc1ccccc1-c1c(C)nn2c(N3CCN(c4ccccc4OC)CC3)cc(C)nc12 | . | . | . | . | .
CCOC(=O)c1c(N)sc2c(OC)c(Br)ccc12 | . | . | . | . | 27
CCOC(=O)c1c2ccc(OCC(=O)N/N=C/c3ccc(Cl)cc3)cc2n2ccccc12 | 1.8 | / | 2.3 | / | /
CC(=O)c1c(C)nc(-c2ccc(Cl)cc2Cl)n1O | . | . | 1.2 | . | .
Cc1nc(NCc2ccco2)c(C#N)c2c1COC(C)(C)C2 | . | . | . | . | .
Cc1ccc(-c2noc(CCC(=O)NC3CCN(Cc4ccccc4)CC3)n2)cc1 | . | . | . | . | .
COC(=O)c1[nH]c2ccc(Br)cc2c1NC(=O)C(C)N1CCN(C2CCCCC2)CC1 (configuration not stated) | . | 24.6 | 3.2 | 14.6 | 28.8
c1ccc(-c2nc(-c3ccccn3)no2)cc1 | . | . | . | . | .
N#CCCn1nc(-c2ccc([N+](=O)[O-])cc2)cc1Nc1ccccc1NC(=O)C(F)(F)F | . | / | . | / | /
CCCCCCOC(=O)C(C#N)c1nc2ccccc2nc1N1CCN(CC)CC1 (configuration not stated) | . | . | . | . | 4.3
c1ccc(-n2ncc3c(NCC4CCCO4)ncnc32)cc1 (configuration not stated) | . | . | . | . | .
O=C(Nc1nc(COc2ccccc2)cs1)C12CC3CC(CC(C3)C1)C2 | . | . | . | 39 | .
Cc1cccnc1Nc1nc(-c2ccc(O)c(O)c2)cs1 | . | . | . | 28 | .
COc1ccc(C2(NC(C)=O)CCN(C(=O)c3cccs3)CC2)cc1 | . | . | . | . | .
Nc1c(C(=O)NC2CCCCC2)c2nc3ccccc3nc2n1/N=C/c1ccco1 | / | . | / | 26 | .
CCOc1ccc(C2C=C(c3ccc(C)cc3)Nc3ncnn32)cc1 (configuration not stated) | . | . | . | . | .
COc1ccccc1OCc1ccc(C(=O)Nc2ccncc2)o1 | . | . | . | . | .
C/C(=N/NC(=O)c1cccs1)c1ccc(NC(=O)COc2ccc(Cl)cc2)cc1 | . | / | . | / | /
Cc1ccc(-n2c(C)cc(C3N=C(N)Nc4nc5ccccc5n43)c2C)c(C)c1 (configuration not stated) | . | . | . | 33 | 16
Cc1cc(C(=O)COC(=O)Cc2n[nH]c(=O)c3ccccc23)c(C)n1-c1ccc2c(c1)OCO2 | . | / | . | / | /
Cc1ccc(C2SCCN2C(=O)c2ccc([N+](=O)[O-])cc2)cc1 (configuration not stated) | . | / | . | / | /
SMILES | HCT116 bCat-KO | Fibroblast inh | PTEN del growth | H69AR inhibit | HUVEC inhibit
COc1ccc(-c2cc3ccccc3oc2=O)cc1NC(=O)c1ccc([N+](=O)[O-])o1 | . | / | . | / | /
COc1cccc(NC(=O)CSc2ncnc3c2cnn3Cc2ccccc2)c1 | . | . | . | . | .
Cc1cc(C)nc(N2CCN(c3ncnc4c3cnn4Cc3ccc(Cl)cc3Cl)CC2)n1 | / | / | / | 31.6 | .
COc1cccc(OCC(=O)O/N=C(\N)c2ccc(OC)c(OC)c2)c1 | . | / | . | / | /
CCc1ccc2c(c1)C1(C(=O)N2)N2CCCC2C(C(=O)c2ccc3ccccc3c2)C12C(=O)Nc1ccccc12 (configuration not stated) | 1.3 | / | 1.1 | / | /
CC1(C)CC(NC(=O)c2coc(=O)c(Br)c2)CC(C)(C)N1 | . | 34 | . | 0.7 | .
COc1ccc(OCC(=O)N/N=C/C=C/c2ccccc2)cc1 | . | / | . | / | /
